This assay has as its target T1, Diacylglycerol lipase-alpha (Homo sapiens, UniProt Q9Y4D2).
T1 sequence (Q9Y4D2 whole entry): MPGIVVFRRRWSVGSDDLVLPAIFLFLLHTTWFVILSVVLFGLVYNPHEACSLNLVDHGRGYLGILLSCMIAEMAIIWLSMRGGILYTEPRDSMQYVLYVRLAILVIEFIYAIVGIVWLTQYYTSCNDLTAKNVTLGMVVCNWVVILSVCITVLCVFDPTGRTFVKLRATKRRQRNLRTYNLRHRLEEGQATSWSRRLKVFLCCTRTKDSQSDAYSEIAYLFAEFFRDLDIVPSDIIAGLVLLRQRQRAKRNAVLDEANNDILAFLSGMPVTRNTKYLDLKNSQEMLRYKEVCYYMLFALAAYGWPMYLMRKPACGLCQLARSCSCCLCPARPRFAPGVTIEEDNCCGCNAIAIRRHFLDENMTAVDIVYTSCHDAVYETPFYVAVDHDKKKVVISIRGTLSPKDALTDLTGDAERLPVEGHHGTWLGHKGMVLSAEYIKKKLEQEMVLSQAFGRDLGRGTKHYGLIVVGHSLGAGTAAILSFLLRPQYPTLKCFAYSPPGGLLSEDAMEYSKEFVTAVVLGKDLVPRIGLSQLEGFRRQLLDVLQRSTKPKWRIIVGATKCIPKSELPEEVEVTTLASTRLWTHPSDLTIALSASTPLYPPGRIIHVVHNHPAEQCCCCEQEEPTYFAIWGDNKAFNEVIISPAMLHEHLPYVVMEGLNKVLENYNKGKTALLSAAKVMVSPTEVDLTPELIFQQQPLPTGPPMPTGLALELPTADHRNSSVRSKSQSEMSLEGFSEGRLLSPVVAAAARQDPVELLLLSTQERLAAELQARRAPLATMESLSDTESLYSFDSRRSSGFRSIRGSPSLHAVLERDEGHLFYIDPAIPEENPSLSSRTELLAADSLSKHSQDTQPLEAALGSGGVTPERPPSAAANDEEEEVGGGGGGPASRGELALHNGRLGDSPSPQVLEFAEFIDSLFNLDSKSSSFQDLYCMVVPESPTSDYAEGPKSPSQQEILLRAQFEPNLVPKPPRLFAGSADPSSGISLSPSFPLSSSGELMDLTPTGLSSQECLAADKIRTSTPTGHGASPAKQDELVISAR
Put plainly: Inhibition of full-length human DAGLalpha expressed in HEK293T cell membranes using para-nitrophenylbutyrate by colorimetric assay. The format is cell-based, HEK-293T. The method in brief:
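Membranes from HEK293T cells transiently transfected with full-length human DAGL-α (pcDNA3.1; PEI transfection, harvested at 72 h), diluted to 0.05 μg/μL final protein in 50 mM HEPES pH 7.2. Screen at 10 μM in duplicate; dose response by 10-fold serial dilution.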
For `O=C(CCCCCc1ccccc1)c1nc2ccccc2o1`, the IC50 was 3.63 µM.

Turning to `CCCCC/C=C\C/C=C\C/C=C\C/C=C\CCCC(=O)c1nc2ncccc2o1`, the 50% inhibitory concentration (IC50) was 2.4 µM.

`O=C(CCCCCc1ccccc1)c1nc2ncccc2s1`: the IC50 was over 10 µM.

`O=C(CCCCCc1ccccc1)c1nc2cccc(F)c2o1` gave a half-inhibitory concentration (IC50) of over 10 µM.

For `O=C(CCCCCc1ccccc1)c1nc2cc(F)ccc2o1`, the 50% inhibitory concentration (IC50) was 1.41 µM.

Compound `O=C(CCCCCc1ccccc1)c1nc2cccnc2o1` showed a half-inhibitory concentration (IC50) of 1.7 µM.

For `O=C(CCCCCCc1ccccc1)c1nnc(-c2ccccc2)s1`, the concentration for half-maximal inhibition (IC50) was over 10 µM.

The compound `O=C(CCCCCc1ccccc1)c1nc2ccccc2[nH]1` gave an IC50 of 12 µM.

In the case of `O=C(CCCCCc1ccccc1)c1nc2cnccc2o1`, the 50% inhibitory concentration (IC50) was 0.204 µM.

`O=C(CCCCCc1ccccc1)c1nc2ccc(F)cc2o1`: half-maximal inhibition (IC50) required 0.708 µM.

In the case of `O=C(CCCCCc1ccccc1)c1nc2ncccc2[nH]1`, the IC50 is 1.23 µM. Compared with the last compound, the IC50 is about 1.7-fold higher.

The compound `O=C(CCCCCc1ccccc1)c1nc2cc([N+](=O)[O-])ccc2o1` showed an IC50 of 0.891 µM.

In the case of `O=C(CCCCCc1ccccc1)c1nc2ccc([N+](=O)[O-])cc2o1`, inhibition was half-maximal at 0.0871 µM (IC50). This IC50 lies about 10-fold lower than the previous one.

In the case of `CCCCCCCC/C=C\CCCCCCCC(=O)c1nc2ccccc2[nH]1`, the IC50 was 0.195 µM. This IC50 lies about 2.2-fold higher than the previous one.

The compound `O=C(CCCCCc1ccccc1)c1nc2c(F)cccc2o1` gave a half-inhibitory concentration (IC50) of 0.117 µM.

The compound `O=C(CCCCCc1ccccc1)c1nc2ccc(Br)cc2o1` showed an IC50 of 5.89 µM.

For `O=C(CCCCCc1ccccc1)c1nc2ccccc2s1`, the IC50 was over 10 µM.

As for `O=C(CCCCCc1ccccc1)c1nc2cccc(Br)c2o1`, the IC50 was over 10 µM.

Regarding `O=C(CCCCCCc1ccccc1)c1nnc(-c2cccs2)s1`, the IC50 was over 10 µM.

As for `COC(=O)c1nnc(C(=O)CCCCCCc2ccccc2)s1`, the IC50 is over 10 µM.

`O=C(CCCCCCc1ccccc1)c1ncc(-c2ccccn2)s1`: the IC50 was over 10 µM.

`O=C(CCCCCCc1ccccc1)c1ncc(-c2ccco2)s1` gave an IC50 of over 10 µM.

`O=C(CCCCCCc1ccccc1)c1nncs1` showed an IC50 of over 10 µM.

Compound `O=C(CCCCCCc1ccccc1)c1nnc(-c2ccccn2)s1` had a half-inhibitory concentration (IC50) of over 10 µM.

Regarding `O=C(CCCCCCc1ccccc1)c1nnc[nH]1`, the IC50 is over 10 µM.

For `O=C(CCCCCCc1ccccc1)c1ncc(-c2cccs2)s1`, the IC50 was over 10 µM.

As to `O=C(CCCCCCc1ccccc1)c1nnc(-c2ccco2)s1`, the 50% inhibitory concentration (IC50) was over 10 µM.

One may read the IC50 as the concentration needed to halve the response being measured.

(Values after ChEMBL document CHEMBL3751702, “Comprehensive Analysis of Structure-Activity Relationships of α-Ketoheterocycles as sn-1-Diacylglycerol Lipase α Inhibitors” (J Med Chem, 2015).)
